SMILES strings stand for the structures. Activity calls are given as the source filed them. The calls are words filed in the database; no cut-off is given here. Where only a bound is given, the exact number is not on record here.

Test [1] relates to Influenza A virus. Kind of test: Antiviral activity against amantadine-sensitive Influenza A virus A/Hong Kong/8/68 (H3N2) infected in MDCK cells assessed as host cell survival after 72 hrs by CCK8 method. It is filed as functional, organism-based. The essentials: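 Compounds added with TPCK and 0.3% BSA and preincubated 30 min at 37 °C. Cells then infected with about 0.01 MOI A/Hong Kong/8/68 (H3N2) and incubated 72 h at 37 °C in 5% CO2. CCK-8 reagent then added to read host cell survival.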

The subject of test [2] is Influenza A virus. Kind of test: Ratio of compound IC50 to amantadine IC50 for Influenza A virus A/Hong Kong/8/68 (H3N2). It is filed as functional.
For test [3], the system named is Influenza A virus. Kind of test: Antiviral activity against amantadine-sensitive Influenza A virus A/Hong Kong/8/68 (H3N2) infected in MDCK cells at 0.01 to 10 uM after 2 to 3 days by crystal violet staining by plaque reduction assay. It is filed as functional, organism-based. The method, boiled down:
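MDCK monolayer infected with 0.01 MOI A/Hong Kong/8/68 for 1 h at 37 °C. Inoculum removed and cells washed twice with PBS, then overlaid with 1% agar DMEM containing test agent. Plaque formation scored.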

As to `CCN[C@@H]1C[C@@H]2C[C@H]([C@H]1C)C2(C)C`, the IC50 (usually the point on the concentration scale where inhibition reaches its midpoint) in the test on Influenza A virus [1] is more than 200 µM.
On the same count and under the same terms, the value for `C[C@@H]1[C@H]2C[C@@H](C[C@H]1/N=C/c1ccccc1)C2(C)C` was 7.78 µM.
For `Cc1ccc(/C=N/[C@@H]2C[C@@H]3C[C@H]([C@H]2C)C3(C)C)cc1`, the IC50 in the test on Influenza A virus [1] is 13.9 µM.
Same read-out and setting: the value for `C[C@@H]1[C@H]2C[C@@H](C[C@H]1NCC1CC1)C2(C)C` was 28.5 µM.
On to `C[C@@H]1[C@H]2C[C@@H](C[C@H]1/N=C/c1ccccc1O)C2(C)C`, for which, in the test with Influenza A virus [1], the IC50 amounted to 20.3 µM.
On the same count and under the same terms, in the case of `C[C@@H]1[C@H]2C[C@@H](C[C@H]1/N=C/c1ccc(N(C)C)cc1)C2(C)C` it was 38.4 µM.
Turning to `C[C@@H]1[C@H]2C[C@@H](C[C@H]1/N=C/c1cccc(O)c1)C2(C)C`, in the test on Influenza A virus [1], the IC50 is 5.99 µM.
For `NC12CC3CC(CC(C3)C1)C2` [AMANTADINE], the IC50 in the test on Influenza A virus [1] was 21.1 µM.
Same read-out and setting: the value for `C[C@@H]1[C@H]2C[C@@H](C[C@H]1NCc1ccc(O)cc1)C2(C)C` was more than 200 µM.
Same read-out and setting: in the case of `CN[C@@H]1C[C@@H]2C[C@H]([C@H]1C)C2(C)C` it was 23.5 µM; in that of `C[C@@H]1[C@H]2C[C@@H](C[C@H]1NC1CCCCC1)C2(C)C`, 43.7 µM; in that of `C[C@@H]1[C@H]2C[C@@H](C[C@H]1NCc1ccc(F)cc1)C2(C)C`, more than 200 µM.
With `C[C@@H]1[C@H]2C[C@@H](C[C@H]1/N=C/c1ccc(O)cc1)C2(C)C`, in the test on Influenza A virus [2], the “Ratio IC50” value came to 240. The 50% inhibitory concentration (IC50) in the test with Influenza A virus [1] was found to be 0.088 µM. In the test on Influenza A virus [3], the outcome was Active.
For `C[C@@H]1[C@H]2C[C@@H](C[C@H]1/N=C/c1ccc(F)cc1)C2(C)C`, in the test with Influenza A virus [1], the IC50 was determined as 16.3 µM.
On the same count and under the same terms, the value for `CC(C)N[C@@H]1C[C@@H]2C[C@H]([C@H]1C)C2(C)C` was more than 200 µM.

Source of the values: ChEMBL document CHEMBL1649372, “Discovery of highly potent agents against influenza A virus” (Eur J Med Chem, 2011).
